Most compounds without a hit are left out; they make up all but 9.4% or so of the library.
T cruzi repl: blocks replication of Trypanosoma cruzi. actives 1.4% (n = 300,000). inhibition, % (test concentration not listed). T. cruzi beta-gal in NIH3T3, luminescence, 90 h. AID 1885;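 active = mean inhibition across valid replicates above about 55%, limit read from the data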;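 note: signal also drops with host cell toxicity which is not excluded here; 0% = plate median of DMSO wells and 100% = zero luminescence signal; higher percent means less beta-gal luminescence so fewer parasites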
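Material: NIH/3T3 host cells with β-galactosidase reporter T. cruzi; Input: 5,000 host fibroblasts per well; Medium: DMEM, 2% fetal bovine serum; Compound: 50 nL DMSO compound solution per well; Schedule: 3 h host attachment, then at least 90 h co-culture; Detection: luminescent β-galactosidase signal after 60 min lysis.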
L major viab: reduces viability of Leishmania major promastigotes; resazurin fluorescence viability; inhibition, % at 10 µM; actives 9% (n = 200,000); AID 1063; in the data active = inhibition above about 50%;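 note: promastigotes grown with compound for 44 hours at 28 °C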
CSC inhib: cancer stem cell inhibition; cancer stem cell-like cells viability, luminescence; actives 1.1% (n = 300,000); inhibition, % at 7.5 µM; in the data active = inhibition above about 75%; tested in HMLE shEcad cells
SKKanGAS inh: inhibitors of SKKanGAS S. pyogenes growth in kanamycin (SK-promoter or general growth effect) | AID 1662 | BacTiter-Glo, 6 h | inhibition, % at 7.5 µM | actives 1.3% (n = 300,000);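 active = mean replicate score, as percent of positive control median, at least 50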;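 note: strain carries kanamycin resistance gene driven by streptokinase promoter and grows in 40 µg/ml kanamycin; loss of luminescence reflects streptokinase promoter inhibition or plain growth inhibition; 0% = median of DMSO wells and 100% = positive control at its reference dose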
Beta apoptosis: beta cell apoptosis inhibition; INS-1E cytokine-induced death, ATP luminescence, 48 h; percent of positive-control rescue, neutral wells zero; protection from apoptosis, % (test concentration not listed); actives 0.8% (n = 300,000); AID 435005;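 active = Every replicate reaches about 75%, or at least half do and their mean reaches it too, limit read from the data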;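 note: 0% = cytokine-treated negative control wells and 100% = positive control rescue; higher means more ATP so stronger rescue from cytokine killing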
Mdm2 MdmX PPI: human Mdm2/MdmX binding inhibition. SaOS-2 split-luciferase Mdm2/MdmX complementation, luminescence. inhibition, % at 8 µM. actives 3% (n = 330,000). AID 485346;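 active = inhibition of at least 50% at 8 µM in the primary screen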
Target sequence (O15151 whole entry, looked up): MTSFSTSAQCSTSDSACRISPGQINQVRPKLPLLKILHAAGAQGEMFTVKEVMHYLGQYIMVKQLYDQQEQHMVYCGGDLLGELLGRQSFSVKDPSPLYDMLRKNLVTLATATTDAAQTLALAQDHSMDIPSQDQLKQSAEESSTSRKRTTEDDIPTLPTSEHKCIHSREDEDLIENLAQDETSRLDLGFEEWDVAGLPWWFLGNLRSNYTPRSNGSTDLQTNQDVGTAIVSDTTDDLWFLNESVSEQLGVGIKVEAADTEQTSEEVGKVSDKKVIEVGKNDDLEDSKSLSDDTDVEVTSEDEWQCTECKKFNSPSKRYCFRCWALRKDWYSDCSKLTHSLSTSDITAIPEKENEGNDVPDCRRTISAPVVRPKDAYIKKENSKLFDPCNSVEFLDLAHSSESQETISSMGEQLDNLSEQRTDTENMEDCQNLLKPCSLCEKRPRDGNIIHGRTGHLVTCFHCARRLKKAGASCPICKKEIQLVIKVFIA
Target sequence (Q00987 whole entry, looked up): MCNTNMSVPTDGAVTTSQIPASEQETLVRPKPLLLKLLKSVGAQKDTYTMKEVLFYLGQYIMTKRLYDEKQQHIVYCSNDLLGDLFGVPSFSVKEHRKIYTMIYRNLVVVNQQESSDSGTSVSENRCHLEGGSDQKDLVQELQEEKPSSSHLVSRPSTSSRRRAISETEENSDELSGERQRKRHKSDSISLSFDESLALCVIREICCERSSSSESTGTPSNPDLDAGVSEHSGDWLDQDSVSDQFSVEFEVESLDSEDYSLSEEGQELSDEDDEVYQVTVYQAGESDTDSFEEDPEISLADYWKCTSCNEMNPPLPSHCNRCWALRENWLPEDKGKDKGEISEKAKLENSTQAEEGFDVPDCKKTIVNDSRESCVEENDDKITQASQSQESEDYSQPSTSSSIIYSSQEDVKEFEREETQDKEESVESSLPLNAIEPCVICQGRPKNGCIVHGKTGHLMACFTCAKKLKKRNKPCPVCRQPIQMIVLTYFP
* hit, by the source's call; x = not tested or not shown.

SMILES	T cruzi repl	L major viab	CSC inhib	SKKanGAS inh	Beta apoptosis	Mdm2 MdmX PPI
Cc1ccc(-c2nc3c(c(=O)[nH]c(=O)n3CC(C)C)n2CC(C)C)cc1[N+](=O)[O-]	58.1*	23.9	-11.3	11.4	14.5	11.1
CC(=O)Nc1cccc(Oc2ncccc2[N+](=O)[O-])c1	-7.9	x	3.8	-13.9	-7.0	-13.0
Cc1cc(C(C)(C)C)cc(C)c1C(=O)O	1.5	x	-8.6	0.0	-9.5	-5.8
COc1ccccc1N(CC(=O)Nc1ccc(Br)cc1F)S(=O)(=O)c1cccs1	x	x	x	x	x	-3.5
Brc1ccc(OCCCCCN2CCOCC2)cc1	19.0	97.6*	24.0	-11.7	-4.3	19.9
CCN(/C=N/S(=O)(=O)c1ccc(Cl)cc1)CC	1.6	-7.8	-18.7	2.2	-5.0	15.3
CN1/C(=C\C(=S)Nc2ccccc2)C(C)(C)c2ccccc21	35.9	41.9	-1.7	-11.3	119.7*	25.1
Cn1c(=O)c2c(nc(CN3CCc4ccccc4C3)n2Cc2cccc(Cl)c2)n(C)c1=O	46.1	56.2*	24.8	13.2	-3.0	26.6
CC(Oc1cccc(Br)c1)C(=O)NNC(=O)CCS(=O)(=O)c1ccccc1 (stereo unspecified)	x	x	-13.6	x	2.7	27.2
CCCCSc1nc(C)cc(C)c1S(=O)(=O)c1ccccc1C	23.2	84.3*	12.5	45.0	0.7	16.2
CCCc1c(C(=O)NNc2ccc(C)cc2)cnn1-c1ccccc1	10.7	x	93.0*	31.2	-8.8	5.3
CCn1nnnc1SCC(=O)Nc1nc2ccc(OC)cc2s1	0.5	85.7*	14.3	-1.3	-3.1	-3.2
CCOc1cc(CNc2cccc3ccccc23)cc(Br)c1OCC(=O)NC(C)(C)C	54.5*	15.3	24.8	4.8	8.9	23.2
CCCCCC(=O)Cc1cc(O)cc2c1C(=O)Oc1cc(O)c(C(=O)O)c(CCCCC)c1O2	-12.0	x	51.2	71.3*	-3.4	-0.8
CCn1c(=O)c(C(=O)Nc2nc3ccccc3[nH]2)c(O)c2ccccc21	-3.6	32.6	67.3	103.1*	118.2*	17.6
CC1CC(C)(C)NC(=S)N1CCC(=O)N1CCN(c2ccccc2)CC1 (stereo unspecified)	23.3	6.9	-3.6	0.4	-1.1	-11.8
Cc1ccccc1NC(=S)N(CCc1c(C)[nH]c2ccc(F)cc12)Cc1cccnc1	51.4	100.2*	-4.1	2.6	-2.9	-1.5
CC(=O)c1ccc(Oc2cc(-c3ccccc3)nc(-c3ccccc3)n2)cc1	-0.4	37.9	20.3	-1.3	14.1	-11.9
COc1ccc(C)cc1NC(=O)Nc1ccc(Br)cn1	-6.8	1.9	-7.3	-7.2	-8.6	23.9
O=C(Nc1c2c(nn1-c1ccccc1)CS(=O)C2)c1ccco1 (stereo unspecified)	-3.5	x	-2.0	-3.4	-4.9	7.4
Cc1cc(C)c2cc(C#N)c(NCCNC(=S)NCCCN3CCOCC3)nc2c1	9.9	1.9	-2.8	17.0	3.4	27.4
CCN1CCc2nc(NC(=O)C(c3ccccc3)c3ccccc3)sc2C1	30.7	12.9	37.7	2.3	-5.5	3.4
CN1CCN(C(=S)c2cn(Cc3ccc(Br)cc3)c3ccccc23)CC1	x	52.5*	x	5.3	-9.7	11.0
O=C(COC(=O)CCC(=O)c1ccc(Cl)cc1)NC1CC1	-4.4	-2.6	-1.7	-13.2	1.5	17.8
C=CCOc1c(Br)cc(CNc2ccc(NC(=O)CCC)cc2)cc1OCC	24.2	87.3*	-9.0	-3.4	2.8	1.4
SMILES	T cruzi repl	L major viab	CSC inhib	SKKanGAS inh	Beta apoptosis	Mdm2 MdmX PPI
O=C(CCc1ccccc1)Nc1nnc(-c2ccc3c(c2)OCCO3)o1	-3.0	69.7*	4.8	9.8	1.4	7.7
Cc1ccc(C)c(NC(=O)C(OC(=O)c2ccc(NC(=O)CC#N)cc2)c2ccccc2)c1 (stereo unspecified)	0.9	x	17.4	42.3	x	22.5
CS(=O)(=O)N(CC(=O)N1CCN(C(c2ccccc2)c2ccccc2)CC1)C1CCCCC1	5.2	91.8*	2.2	2.1	4.6	-22.2
Cc1cc(C)cc(NS(=O)(=O)c2cnc(Cl)c(Cl)c2)c1	-9.5	82.1*	1.5	-11.4	-7.4	-28.1
Cc1ccc(Cl)cc1NC(=O)c1ccc(NC(=O)CCC(=O)O)cc1	-16.4	53.4*	-5.3	1.1	0.4	22.5
S=C(NCC1CCCO1)NC12CC3CC(CC(C3)C1)C2 (stereo unspecified)	4.0	61.9*	-5.0	-10.2	4.3	20.1
Cc1cccc(CN(C(=S)Nc2c(C)cccc2C)c2cccnc2)c1	-13.6	86.8*	-7.9	2.5	-3.2	27.5

High-throughput results (PubChem)
